Laboratory results taken from publication PMC3145891 (Naunyn-Schmiedeberg's Archives of Pharmacology, 2011).

Tests used:
[1] = system: cAMP antibody (ENZO cAMP-EIA); assay: ENZO cAMP-EIA, acetylation protocol; type: binding; conditions: EC50cAMP/EC50Analog, acetylated
human platelets = assay: Cell membrane permeability in washed human platelets; type: in vitro ADME
Method in brief: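 Human blood from medication-free donors was collected into citrate–EGTA buffer. Platelet-rich plasma (300×g) was pelleted (380×g), washed in Hepes buffer pH 7.4 and used at 3 × 10^8 platelets/ml. Cells were exposed to analogs at 37°C, normally for 20 min or over a time course. They were lysed in […] buffer pH 8.1 with 1 mM IBMX on ice, then freeze/thaw and needle disruption. Lyophilized supernatant went to EIA, assuming a 5.2 fl cell volume.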

[2] = system: cAMP antibody (ENZO cAMP-EIA); assay: ENZO cAMP-EIA, non-acetylated; type: binding; conditions: non-acetylated cAMP-EIA from ENZO
[3] = system: PKA (VASP phosphorylation) in human platelets; assay: VASP phosphorylation western blot, pVASP Ser-157; type: cell-based
Method in brief: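 Washed human platelets were exposed to various analog concentrations for the indicated times. Protein extracts (10 µg) were run on 9% reducing SDS-PAGE and wet-blotted to nitrocellulose. Blots were blocked in 3% milk/Tris-saline-Tween and probed 1:10,000 with 16C2 (pVASP Ser-239, PKG site) or 5C6 (pVASP Ser-157, PKA site). HRP goat anti-mouse (1:5,000) and ECL gave detection.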

CHO cells = assay: Cell membrane permeability in CHO cells; type: in vitro ADME, Chinese hamster; conditions: serum-free medium, normally 20 min
Method in brief: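 CHO cells were grown in DMEM with 10% FBS and 1% penicillin/streptomycin at 37°C, 5% CO2. Cells were exposed to various analog concentrations in serum-free medium, normally for 20 min, then PBS-washed. Lysis used hypotonic buffer on ice for 30 min, scraping, liquid-nitrogen freeze/thaw and needle disruption. Cleared supernatant was lyophilized for EIA. Intracellular concentration assumed a 1.5 pl cell volume; % permeability = intracellular/extracellular […].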

Structure (SMILES): Nc1ncnc2c1ncn2[C@H]1C[C@@H]2OP(=O)(O)OC[C@H]2O1 [2′-dcAMP, 2`- Deoxyadenosine- 3`,5`- cyclic monophosphate]
- Specificity ENZO cAMP-EIA [1]: 0.034
- Diffusion into the cell, result in words (human platelets; compounds with log Kw < 1): too hydrophilic for any diffusion into the cell
- cNMP conc. inside platelets (% of external) (human platelets; washed human platelets, 37°C, normally 20 min): 0.2 ± 0.3%
- Relative binding EC50cAMP/EC50Analog [2]: 0.22
- VASP phosphorylation (PKA site), result in words [3]: no VASP phosphorylation
- cNMP conc. inside CHO cells (% of external) (CHO cells): 0.1 ± 0.2%
